Source: ChEMBL document CHEMBL3271984, “Antifungal activity of 4-substituted crotonic acid esters” (1976)
Values after ≈ are worked out from the molar mass of the structure shown. Active and inactive are the calls of the source. The calls are words filed in the database; no cut-off is given here.

Columns and labels:
Type in all cases: functional
Aspergillus niger [1] = test: Antifungal activity against Aspergillus niger ATCC 1004 assessed as growth inhibition at pH 5.6 incubated for 5 days in absence of 10% beef serum; details: for MIC: ATCC 1004, 120 h, read-out: MIC100
Summary of the method: (§1)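 Agar dilution in Sabouraud dextrose agar at pH 5.6 or 7.0, with or without 10% beef serum. C. albicans and M. mucedo were incubated 20 h at 37°; A. niger and T. mentagrophytes 5 days at 28°. The value is the minimal µg/ml giving 100% inhibition. Steps were 1 µg/ml up to 10, 2 up to 20, then 10 up to 100 µg/ml maximum.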

Mucor mucedo [2] = test: Antifungal activity against Mucor mucedo ATCC 7941 assessed as growth inhibition at pH 5.6 incubated for 20 hrs in absence of 10% beef serum; details: ATCC 7941, 20 h, read-out: MIC100; summary of the method: as §1
Aspergillus niger [3] = test: Antifungal activity against Aspergillus niger ATCC 1004 assessed as growth inhibition at pH 7 incubated for 5 days in presence of 10% beef serum; details: for MIC: ATCC 1004, 120 h, read-out: MIC100; summary of the method: as §1
Aspergillus niger [4] = test: Antifungal activity against Aspergillus niger ATCC 1004 assessed as growth inhibition at pH 5.6 incubated for 5 days in presence of 10% beef serum; details: for MIC: ATCC 1004, 120 h, read-out: MIC100; summary of the method: as §1
Aspergillus niger [5] = test: Antifungal activity against Aspergillus niger ATCC 1004 assessed as growth inhibition at pH 7 incubated for 5 days in absence of 10% beef serum; details: for MIC: ATCC 1004, 120 h, read-out: MIC100; summary of the method: as §1
Mucor mucedo [6] = test: Antifungal activity against Mucor mucedo ATCC 7941 assessed as growth inhibition at pH 5.6 incubated for 20 hrs in presence of 10% beef serum; details: ATCC 7941, 20 h, read-out: MIC100; summary of the method: as §1
Candida albicans [7] = test: Antifungal activity against Candida albicans ATCC 10231 assessed as growth inhibition at pH 7 incubated for 20 hrs in presence of 10% beef serum; details: for MIC: ATCC 10231, 20 h, read-out: MIC100; summary of the method: as §1
Mucor mucedo [8] = test: Antifungal activity against Mucor mucedo ATCC 7941 assessed as growth inhibition at pH 7 incubated for 20 hrs in presence of 10% beef serum; details: ATCC 7941, 20 h, read-out: MIC100; summary of the method: as §1
[9] = tested on: Trichophyton mentagrophytes; test: Antifungal activity against Trichophyton mentagrophytes ATCC 9129 assessed as growth inhibition at pH 7 incubated for 5 days in absence of 10% beef serum; details: ATCC 9129, 120 h, read-out: MIC100; summary of the method: as §1
[10] = tested on: Trichophyton mentagrophytes; test: Antifungal activity against Trichophyton mentagrophytes ATCC 9129 assessed as growth inhibition at pH 5.6 incubated for 5 days in absence of 10% beef serum; details: ATCC 9129, 120 h, read-out: MIC100; summary of the method: as §1
[11] = tested on: Trichophyton mentagrophytes; test: Antifungal activity against Trichophyton mentagrophytes ATCC 9129 assessed as growth inhibition at pH 7 incubated for 5 days in presence of 10% beef serum; details: ATCC 9129, 120 h, read-out: MIC100; summary of the method: as §1
Candida albicans [12] = test: Antifungal activity against Candida albicans ATCC 10231 assessed as growth inhibition at pH 7 incubated for 20 hrs in absence of 10% beef serum; details: for MIC: ATCC 10231, 20 h, read-out: MIC100; summary of the method: as §1
Candida albicans [13] = test: Antifungal activity against Candida albicans ATCC 10231 assessed as growth inhibition at pH 5.6 incubated for 20 hrs in presence of 10% beef serum; details: for MIC: ATCC 10231, 20 h, read-out: MIC100; summary of the method: as §1
Candida albicans [14] = test: Antifungal activity against Candida albicans ATCC 10231 assessed as growth inhibition at pH 5.6 incubated for 20 hrs in absence of 10% beef serum; details: for MIC: ATCC 10231, 20 h, read-out: MIC100; summary of the method: as §1
Mucor mucedo [15] = test: Antifungal activity against Mucor mucedo ATCC 7941 assessed as growth inhibition at pH 7 incubated for 20 hrs in absence of 10% beef serum; details: ATCC 7941, 20 h, read-out: MIC100; summary of the method: as §1
[16] = tested on: Trichophyton mentagrophytes; test: Antifungal activity against Trichophyton mentagrophytes ATCC 9129 assessed as growth inhibition at pH 5.6 incubated for 5 days in presence of 10% beef serum; details: ATCC 9129, 120 h, read-out: MIC100; summary of the method: as §1

Row | Structure (SMILES) | MIC100 (Aspergillus niger [1]) | MIC (Mucor mucedo [2]) [µg/mL] | MIC100 (Aspergillus niger [3]) | MIC100 (Aspergillus niger [4]) | MIC100 (Aspergillus niger [5]) | MIC (Mucor mucedo [6]) [µg/mL] | MIC (Candida albicans [7]) [µg/mL] | MIC (Mucor mucedo [8]) [µg/mL] | MIC [9] [µg/mL] | MIC [10] [µg/mL] | MIC [11] [µg/mL] | MIC (Candida albicans [12]) [µg/mL] | MIC (Candida albicans [13]) [µg/mL] | MIC (Candida albicans [14]) [µg/mL] | MIC (Mucor mucedo [15]) [µg/mL] | MIC [16] [µg/mL] | MIC (Aspergillus niger [1]) [µg/mL] | MIC (Aspergillus niger [3]) [µg/mL] | MIC (Aspergillus niger [4]) [µg/mL] | MIC (Aspergillus niger [5]) [µg/mL] | further results
1 | CCCCCCOC(=O)/C=C/CI | inactive | 14 (≈ 47.3 µM) | inactive | inactive | inactive | 40 | 90 | 50 | 3 (≈ 10.1 µM) | < 1 | 20 | 30 (≈ 101 µM) | 80 | 16 (≈ 54 µM) | 14 (≈ 47.3 µM) | 8 |  |  |  |  | 
2 | COC(=O)/C=C/CCl | inactive | 60 (≈ 446 µM) | inactive | inactive | inactive | 80 |  | 90 | 60 (≈ 446 µM) | 4 (≈ 29.7 µM) | 60 |  |  |  | 80 (≈ 595 µM) | 40 |  |  |  |  | MIC100 (Candida albicans [7]): inactive; MIC100 (Candida albicans [12]): inactive; MIC100 (Candida albicans [13]): inactive; MIC100 (Candida albicans [14]): inactive
3 | COC(=O)/C=C/CI |  | 9 (≈ 39.8 µM) |  |  |  | 10 | 18 | 8 | 2 (≈ 8.85 µM) | < 1 | 4 | 20 (≈ 88.5 µM) | 30 | 16 (≈ 70.8 µM) | 9 (≈ 39.8 µM) | 3 | 30 (≈ 133 µM) | 40 | 40 | 30 (≈ 133 µM) | 
4 | CCOC(=O)/C=C/CBr |  | 5 (≈ 25.9 µM) |  |  |  | 7 | 40 | 7 | 2 (≈ 10.4 µM) | < 1 | 4 | 30 (≈ 155 µM) | 30 | 20 (≈ 104 µM) | 6 (≈ 31.1 µM) | 2 | 80 (≈ 414 µM) | 80 | 90 | 70 (≈ 363 µM) | 
5 | CCCCOC(=O)/C=C/CBr |  | 4 (≈ 18.1 µM) |  |  |  | 4 | 40 | 7 | 3 (≈ 13.6 µM) | < 1 | 8 | 30 (≈ 136 µM) | 30 | 16 (≈ 72.4 µM) | 4 (≈ 18.1 µM) | 4 | 60 (≈ 271 µM) | 80 | 100 | 50 (≈ 226 µM) | 
6 | CCCCCOC(=O)/C=C/CBr |  | 3 (≈ 12.8 µM) | inactive | inactive |  | 14 | 50 | 30 | 2 (≈ 8.51 µM) | < 1 | 10 | 30 (≈ 128 µM) | 50 | 20 (≈ 85.1 µM) | 14 (≈ 59.5 µM) | 4 | 70 (≈ 298 µM) |  |  | 70 (≈ 298 µM) | 
7 | CCCCCCOC(=O)/C=C/CBr | inactive | 14 (≈ 56.2 µM) | inactive | inactive | inactive | 40 | 90 | 50 | 4 (≈ 16.1 µM) | < 1 | 30 | 20 (≈ 80.3 µM) | 70 | 20 (≈ 80.3 µM) | 16 (≈ 64.2 µM) | 14 |  |  |  |  | 
8 | CCCOC(=O)/C=C/CBr |  | 4 (≈ 19.3 µM) |  |  |  | 5 | 40 | 7 | 3 (≈ 14.5 µM) | < 1 | 7 | 30 (≈ 145 µM) | 30 | 18 (≈ 86.9 µM) | 4 (≈ 19.3 µM) | 3 | 80 (≈ 386 µM) | 80 | 90 | 60 (≈ 290 µM) | 
